Reference: ChEMBL document CHEMBL4834416, “The Discovery of Novel ACA Derivatives as Specific TRPM2 Inhibitors that Reduce Ischemic Injury Both In Vitro and In Vivo” (J Med Chem, 2021)
Active and inactive are the calls of the source. The calls are words filed in the database; no cut-off is given here.

How the values were obtained:
[1] = target: T1, Transient receptor potential cation channel subfamily M member 2 (Homo sapiens, UniProt O94759); assay: Inhibition of human TRPM2 expressed in HEK293T cells assessed as suppression of H2O2-induced calcium flux at 1 uM measured after 30 mins by Fluo-3/AM assay; type: cell-based
[2] = target: T1, Transient receptor potential cation channel subfamily M member 2; assay: Inhibition of human TRPM2 expressed in HEK293T cells assessed as suppression of H2O2-induced calcium flux at 0.3 uM measured after 30 mins by Fluo-3/AM assay; type: cell-based
[3] = target: T1, Transient receptor potential cation channel subfamily M member 2; assay: Inhibition of human TRPM2 expressed in HEK293T cells assessed as blocked of ADPR-activated current by whole cell patch clamp electrophysiology; type: cell-based
SH-SY5Y [4] = assay: Cytotoxicity against human SH-SY5Y cells assessed as toxicity at 30 uM incubated for 24 hrs by CCK-8 assay; type: cell-based
Procedure, shortened: (§1)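 SH-SY5Y cells were seeded at 2 × 10⁴ per well and grown 12 h at 37 °C. They were then treated with compound (1–30 μM) under normoxic, normal-glucose conditions for 24 h. CCK-8 (10%) was added for 2 h at 37 °C and OD450 read. Viability was taken relative to untreated control after blank subtraction, with three replicate wells.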

[5] = target: T2, Transient receptor potential cation channel subfamily M member 8 (Homo sapiens, UniProt Q7Z2W7); assay: Inhibition of human TRPM8 expressed in HEK293T cells assessed as blocked of menthol-activated current at 10 uM by whole cell patch clamp electrophysiology relative to control; type: cell-based
Procedure, shortened: (§2)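 Whole-cell patch clamp was run at room temperature on HEK293T cells transiently cotransfected with human TRPM8 plus GFP, 24–48 h before recording. ECS was 145 NaCl, 5.6 KCl, 2 MgCl₂, 1.2 CaCl₂, 10 HEPES, pH 7.2. Current was activated with 1 mM menthol, and compound was perfused at least 60 s after it stabilized. Inhibition was calculated relative to stable agonist current minus residual current; n = 3–6.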
Target sequence in this assay (Q7Z2W7 whole entry, looked up, the tested form may be a part): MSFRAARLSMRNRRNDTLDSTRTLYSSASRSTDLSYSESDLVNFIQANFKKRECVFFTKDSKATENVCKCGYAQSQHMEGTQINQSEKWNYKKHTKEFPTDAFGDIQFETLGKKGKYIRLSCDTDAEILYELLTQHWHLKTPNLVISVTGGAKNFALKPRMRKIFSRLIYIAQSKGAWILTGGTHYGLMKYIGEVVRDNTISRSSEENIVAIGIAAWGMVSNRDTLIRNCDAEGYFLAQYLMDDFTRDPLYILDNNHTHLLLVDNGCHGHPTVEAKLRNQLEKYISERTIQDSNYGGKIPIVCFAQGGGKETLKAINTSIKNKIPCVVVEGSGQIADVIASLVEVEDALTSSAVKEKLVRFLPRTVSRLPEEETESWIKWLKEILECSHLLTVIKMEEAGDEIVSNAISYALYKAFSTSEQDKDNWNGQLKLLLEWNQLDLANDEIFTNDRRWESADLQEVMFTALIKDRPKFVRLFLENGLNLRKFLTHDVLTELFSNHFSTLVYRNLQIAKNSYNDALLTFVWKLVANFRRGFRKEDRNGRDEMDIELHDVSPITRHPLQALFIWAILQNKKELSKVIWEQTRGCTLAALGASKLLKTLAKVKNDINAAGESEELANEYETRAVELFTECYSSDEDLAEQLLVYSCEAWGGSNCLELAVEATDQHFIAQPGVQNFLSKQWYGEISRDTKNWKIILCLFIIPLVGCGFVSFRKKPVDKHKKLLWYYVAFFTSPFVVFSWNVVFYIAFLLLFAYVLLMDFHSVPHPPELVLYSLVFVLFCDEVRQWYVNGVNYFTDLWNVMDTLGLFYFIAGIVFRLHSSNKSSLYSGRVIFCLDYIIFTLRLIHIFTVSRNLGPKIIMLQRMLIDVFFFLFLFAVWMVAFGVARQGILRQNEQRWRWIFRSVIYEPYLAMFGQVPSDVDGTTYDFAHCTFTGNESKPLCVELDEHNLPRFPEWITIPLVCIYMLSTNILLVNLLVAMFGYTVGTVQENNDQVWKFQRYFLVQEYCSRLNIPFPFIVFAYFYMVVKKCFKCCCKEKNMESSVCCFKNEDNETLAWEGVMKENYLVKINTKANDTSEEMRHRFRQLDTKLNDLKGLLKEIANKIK

Phospholipase A2 = Phospholipase A2 (Homo sapiens, UniProt P04054); assay: Inhibition of PLA2 (unknown origin) using soybean phosphatidylcholine as substrate at 10 uM preincubated for 30 mins followed incubated for 60 mins after substrate addition by microplate reader relative to control
Procedure, shortened: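 PLA2 (4 μg/L in PBS) was preincubated 30 min at 37 °C with inhibitor in 125 mM Tris. Substrate was then added for 60 min: soybean phosphatidylcholine with Tris, CaCl₂, sodium deoxycholate and 0.5% Triton X-100. Liberated free fatty acids were quantified colorimetrically at OD550. Results are % inhibition versus enzyme without inhibitor, n = 3.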

SH-SY5Y [6] = assay: Neuroprotective activity against oxygen glucose deprivation/reperfusion-induced cell death in human SH-SY5Y cells assessed as cell viability at 3 uM […] by CCK8 assay relative to control; type: functional
SH-SY5Y [7] = assay: Cytotoxicity against human SH-SY5Y cells assessed as cell viability under normoxic/normal sugar condition at 10 to 30 uM by CCK-8 assay; type: cell-based; settings: dose 10-30 µM; procedure, shortened: as §1
[8] = target: T2, Transient receptor potential cation channel subfamily M member 8; assay: Inhibition of human TRPM8 expressed in HEK293T cells assessed as blocked of menthol-activated current by whole cell patch clamp electrophysiology relative to control; type: cell-based; procedure, shortened: as §2
Target sequence in this assay (Q7Z2W7 whole entry, the tested form may be a part): as the sequence (Q7Z2W7 whole entry, looked up, the tested form may be a part) above

Mus musculus [9] = assay: Neuroprotective activity in mouse model of transient middle cerebral artery occlusion-induced cerebral ischemia-reperfusion injury assessed as reduction in infarct volume at 3 mg/kg, iv treated for 3 hrs after onset of reperfusion by TTC staining based assay (reference value: 57.6 +/- 4.9%); type: functional; design: scale not given: the % may be the effect or the level left
Mus musculus [10] = assay: Neuroprotective activity in mouse model of transient middle cerebral artery occlusion-induced cerebral ischemia-reperfusion injury assessed as reduction in infarct volume at 1 mg/kg, iv treated for 3 hrs after onset of reperfusion by TTC staining based assay (reference value: 52 +/- 1.7%); type: functional; design: scale not given: the % may be the effect or the level left
Mus musculus [11] = assay: Neuroprotective activity in mouse model of transient middle cerebral artery occlusion-induced cerebral ischemia-reperfusion injury assessed as reduction in infarct volume at 0.3 mg/kg, iv treated for 3 hrs after onset of reperfusion by TTC staining based assay (reference value: 52 +/- 1.7%); type: functional; design: scale not given: the % may be the effect or the level left
Mus musculus [12] = assay: Neuroprotective activity in mouse model of transient middle cerebral artery occlusion-induced cerebral ischemia-reperfusion injury assessed as reduction neurological score at 3 mg/kg, iv treated for 3 hrs after onset of reperfusion by TTC staining based assay (reference value: 2.4 +/- 0.5); type: functional
Mus musculus [13] = assay: Neuroprotective activity in mouse model of transient middle cerebral artery occlusion-induced cerebral ischemia-reperfusion injury assessed as reduction neurological score at 1 mg/kg, iv treated for 3 hrs after onset of reperfusion by TTC staining based assay relative to control; type: functional, organism-based
Mus musculus [14] = assay: Neuroprotective activity in mouse model of transient middle cerebral artery occlusion-induced cerebral ischemia-reperfusion injury assessed as reduction neurological score at 0.3 mg/kg, iv treated for 3 hrs after onset of reperfusion by TTC staining based assay relative to control; type: functional, organism-based

T1 sequence (O94759 whole entry): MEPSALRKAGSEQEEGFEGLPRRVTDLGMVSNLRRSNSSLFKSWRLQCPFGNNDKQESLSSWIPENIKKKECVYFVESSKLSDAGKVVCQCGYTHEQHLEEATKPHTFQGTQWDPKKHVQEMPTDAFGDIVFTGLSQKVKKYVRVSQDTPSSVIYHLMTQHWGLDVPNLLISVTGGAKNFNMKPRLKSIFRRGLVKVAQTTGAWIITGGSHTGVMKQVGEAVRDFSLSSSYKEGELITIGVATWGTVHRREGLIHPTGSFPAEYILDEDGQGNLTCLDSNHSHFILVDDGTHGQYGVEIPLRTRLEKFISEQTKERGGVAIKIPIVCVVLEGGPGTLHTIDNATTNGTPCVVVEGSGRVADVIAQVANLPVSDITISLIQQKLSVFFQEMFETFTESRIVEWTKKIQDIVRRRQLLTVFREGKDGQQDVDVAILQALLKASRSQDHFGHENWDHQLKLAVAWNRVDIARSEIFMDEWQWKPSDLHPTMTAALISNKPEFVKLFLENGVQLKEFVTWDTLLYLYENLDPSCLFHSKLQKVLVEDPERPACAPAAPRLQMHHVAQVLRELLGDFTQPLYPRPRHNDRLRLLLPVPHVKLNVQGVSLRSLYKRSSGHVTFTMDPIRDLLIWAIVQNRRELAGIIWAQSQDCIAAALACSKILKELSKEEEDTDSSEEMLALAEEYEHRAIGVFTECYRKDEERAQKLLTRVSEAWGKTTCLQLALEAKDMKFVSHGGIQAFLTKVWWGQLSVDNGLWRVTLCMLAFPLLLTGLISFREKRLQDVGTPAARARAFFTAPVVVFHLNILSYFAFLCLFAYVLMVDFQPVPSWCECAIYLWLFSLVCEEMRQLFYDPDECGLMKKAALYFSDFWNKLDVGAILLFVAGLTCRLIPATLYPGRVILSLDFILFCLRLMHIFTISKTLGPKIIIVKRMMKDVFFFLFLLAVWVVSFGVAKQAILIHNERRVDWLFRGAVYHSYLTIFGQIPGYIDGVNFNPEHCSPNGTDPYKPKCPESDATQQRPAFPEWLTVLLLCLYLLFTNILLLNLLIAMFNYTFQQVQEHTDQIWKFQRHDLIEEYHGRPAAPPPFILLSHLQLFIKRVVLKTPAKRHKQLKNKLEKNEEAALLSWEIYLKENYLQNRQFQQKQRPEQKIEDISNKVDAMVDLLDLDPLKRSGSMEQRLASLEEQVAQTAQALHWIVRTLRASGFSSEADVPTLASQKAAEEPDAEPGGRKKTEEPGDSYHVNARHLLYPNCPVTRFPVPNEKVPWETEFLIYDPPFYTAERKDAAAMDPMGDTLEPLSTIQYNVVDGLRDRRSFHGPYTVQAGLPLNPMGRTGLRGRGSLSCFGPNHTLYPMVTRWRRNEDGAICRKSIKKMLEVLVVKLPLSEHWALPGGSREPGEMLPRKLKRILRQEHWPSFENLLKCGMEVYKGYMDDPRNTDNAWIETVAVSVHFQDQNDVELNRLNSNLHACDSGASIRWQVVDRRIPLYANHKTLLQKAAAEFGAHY
Sequence of Phospholipase A2 (P04054 23-148 limits assumed): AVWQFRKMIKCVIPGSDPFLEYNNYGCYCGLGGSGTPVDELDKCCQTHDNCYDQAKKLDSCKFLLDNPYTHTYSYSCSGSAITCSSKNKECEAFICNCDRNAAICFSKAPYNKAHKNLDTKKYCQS

Row | Compound | inhibition [1] | other results
1 | O=C(/C=C/c1ccccc1)Nc1ccccc1C(=O)O | < 45% | inhibition [2]: inactive
2 | O=C(/C=C/c1ccc(-c2cccc([N+](=O)[O-])c2)cc1)Nc1ccccc1C(=O)O | > 45% | IC50 [3]: 0.398 µM; Activity (SH-SY5Y [4]): < 10%; inhibition [5]: 14.6%; inhibition (Phospholipase A2): 24.6%; Activity (SH-SY5Y [6]): Active; Activity (SH-SY5Y [7]): Non-Toxic
3 | CCCCCc1ccc(/C=C/C(=O)Nc2cc(Cl)ccc2C(=O)O)cc1 | > 45% | 
4 | O=C(/C=C/c1ccc(-c2ccc(C(F)(F)F)cc2)cc1)Nc1ccccc1C(=O)O | > 45% | 
5 | COc1ccccc1-c1ccc(/C=C/C(=O)Nc2ccccc2C(=O)O)cc1 | > 45% | 
6 | CCCCCc1ccc(/C=C/C(=O)Nc2cc(F)c(F)cc2C(=O)O)cc1 | > 45% | 
7 | CCOC(=O)Cn1nc(-c2ccc(C(F)(F)F)cc2)c2c1CCCCC2 |  | IC50 [3]: 0.013 µM
8 | O=C(/C=C/c1ccc(-c2ccccc2)cc1)Nc1cc(Cl)ccc1C(=O)O | > 45% | 
9 | CC(C)c1ccc(-c2ccc(/C=C/C(=O)Nc3ccccc3C(=O)O)cc2)cc1 | > 45% | 
10 | O=C(/C=C/c1ccc(Cl)cc1)Nc1ccccc1C(=O)O | < 45% | inhibition [2]: inactive
11 | CCCCCc1ccc(/C=C/C(=O)Nc2ccc(C)cc2C(=O)O)cc1 | > 45% | IC50 [3]: 0.987 µM; Activity (SH-SY5Y [4]): < 10%; inhibition [5]: 85.6%; inhibition (Phospholipase A2): inactive; Activity (SH-SY5Y [6]): Active
12 | CCOc1ccc(/C=C/C(=O)Nc2ccccc2C(=O)O)cc1 | < 45% | inhibition [2]: inactive
13 | O=C(/C=C/c1ccc(-c2ccccc2F)cc1)Nc1ccccc1C(=O)O | > 45% | 
14 | COc1cccc(-c2ccc(/C=C/C(=O)Nc3ccccc3C(=O)O)cc2)c1 | > 45% | 
15 | O=C(/C=C/c1ccc(-c2cccnc2)cc1)Nc1ccccc1C(=O)O | < 45% | inhibition [2]: inactive
16 | CCCCCc1ccc(/C=C/C(=O)Nc2c(C(=O)O)ccc(C)c2C)cc1 | < 45% | 
17 | CCCCCc1ccc(/C=C/C(=O)c2ccccc2C(=O)O)cc1 | > 45% | 
18 | CC(C)(C)c1ccc(-c2ccc(/C=C/C(=O)Nc3ccccc3C(=O)O)cc2)cc1 | > 45% | 
19 | CCCCCc1ccc(C(=O)Nc2ccccc2C(=O)O)cc1 | > 45% | 
20 | O=C(/C=C/c1ccc(-c2ccccc2)cc1)Nc1ccccc1C(=O)O | > 45% | IC50 [3]: 2.56 µM
21 | Clc1ccc(COC(Cn2ccnc2)c2ccc(Cl)cc2Cl)cc1 (configuration not stated) [ECONAZOLE] |  | IC50 [3]: 3 µM

Row | Compound | inhibition [1] | other results
22 | Cc1ccc(-c2ccc(/C=C/C(=O)Nc3ccccc3C(=O)O)cc2)cc1 | > 45% | 
23 | CC(C)(C)c1ccc(/C=C/C(=O)Nc2ccccc2C(=O)O)cc1 | < 45% | inhibition [2]: inactive
24 | O=C1CCN(C(=O)/C=C/c2ccc(-c3ccccc3)cc2)c2ccccc21 | < 45% | 
25 | O=C1CCCN(C(=O)/C=C/c2ccc(-c3ccccc3)cc2)c2ccccc21 | < 45% | 
26 | COc1cccc(NC(=O)/C=C/c2ccc(Cl)cc2)c1 |  | IC50 [8]: > 10 µM
27 | CCCCCc1ccc(/C=C/C(=O)Nc2c(Cl)cccc2C(=O)O)cc1 | < 45% | 
28 | CC(C)NC(=O)c1ccc(/C=C/C(=O)Nc2ccccc2C(=O)O)cc1 | < 45% | inhibition [2]: inactive
29 | O=C(/C=C/c1ccc(N2CCCCC2)cc1)Nc1ccccc1C(=O)O | < 45% | inhibition [2]: inactive
30 | O=C(/C=C/c1ccc(-c2ccccc2)cc1)N1C(=O)c2ccccc21 | < 45% | 
31 | CCCCCc1ccc(/C=C/C(=O)Nc2cccc(C(=O)O)c2)cc1 | > 45% | 
32 | CCCCCc1ccc(/C=C/C(=O)Nc2cc(C)ccc2C(=O)O)cc1 | > 45% | IC50 [3]: 0.467 µM; Activity (SH-SY5Y [4]): < 10%; inhibition [5]: 88.1%; inhibition (Phospholipase A2): inactive; Activity (SH-SY5Y [6]): Active; Activity (SH-SY5Y [7]): Non-Toxic
33 | Cc1ccc(/C=C/C(=O)Nc2ccccc2C(=O)O)cc1 | < 45% | inhibition [2]: inactive
34 | Cc1ccccc1-c1ccc(/C=C/C(=O)Nc2ccccc2C(=O)O)cc1 | > 45% | 
35 | Clc1ccccc1C(c1ccccc1)(c1ccccc1)n1ccnc1 [CLOTRIMAZOLE] |  | IC50 [3]: 3 µM
36 | CCCc1ccc(/C=C/C(=O)Nc2ccccc2C(=O)O)cc1 | < 45% | inhibition [2]: inactive
37 | O=C(/C=C/c1ccc(N2CCOCC2)cc1)Nc1ccccc1C(=O)O | < 45% | inhibition [2]: inactive
38 | CCCCCc1ccc(/C=C/C(=O)N2CCC(=O)c3ccccc32)cc1 | < 45% | 
39 | O=C(/C=C/c1ccc(-c2cccc([N+](=O)[O-])c2)cc1)Nc1ccc(Br)cc1C(=O)O | > 45% | 
40 | CCCCCc1ccc(/C=C/C(=O)N2CCCC(=O)c3ccccc32)cc1 | < 45% | 
41 | CCc1ccc(/C=C/C(=O)Nc2ccccc2C(=O)O)cc1 | < 45% | inhibition [2]: inactive
42 | O=C(/C=C/c1ccc(-c2cccc(F)c2)cc1)Nc1ccccc1C(=O)O | > 45% | IC50 [3]: 0.83 µM; Activity (SH-SY5Y [4]): < 23.7%

Row | Compound | inhibition [1] | other results
43 | O=C(/C=C/c1ccc(-c2cccc(Cl)c2)cc1)Nc1ccccc1C(=O)O | > 45% | 
44 | O=C(/C=C/c1ccc(-c2ccccc2)cc1)Nc1ccc(Cl)cc1C(=O)O | > 45% | 
45 | COc1ccc(-c2ccc(/C=C/C(=O)Nc3ccccc3C(=O)O)cc2)cc1 | > 45% | 
46 | O=C(/C=C/c1ccc(-c2ccccc2C(F)(F)F)cc1)Nc1ccccc1C(=O)O | > 45% | 
47 | O=C(/C=C/c1ccc(-c2ccc(F)cc2)cc1)Nc1ccccc1C(=O)O | < 45% | 
48 | O=C(/C=C/c1ccc(-c2cccc(Br)c2)cc1)Nc1ccccc1C(=O)O | > 45% | 
49 | O=C(/C=C/c1ccc(-c2ccccc2)cc1)Nc1ccc(F)cc1C(=O)O | > 45% | 
50 | Cc1ccc(C(=O)O)c(NC(=O)/C=C/c2ccc(-c3cccc([N+](=O)[O-])c3)cc2)c1 | > 45% | 
51 | CCCCCc1ccc(/C=C/C(=O)Nc2c(C)cc(Cl)cc2C(=O)O)cc1 | < 45% | 
52 | CCc1ccc(-c2ccc(/C=C/C(=O)Nc3ccccc3C(=O)O)cc2)cc1 | > 45% | 
53 | CCCCCc1ccc(/C=C/C(=O)Nc2ccc(Br)cc2C(=O)O)cc1 | > 45% | 
54 | O=C(/C=C/c1ccc(-c2ccccc2)cc1)Nc1ccc(Br)cc1C(=O)O | > 45% | IC50 [3]: 0.41 µM; Activity (SH-SY5Y [4]): < 10%; inhibition [5]: 93.3%; inhibition (Phospholipase A2): inactive; Activity (SH-SY5Y [6]): Active
55 | CCCCCc1ccc(/C=C/C(=O)Nc2c(C)cccc2C(=O)O)cc1 | < 45% | 
56 | Cc1cccc(-c2ccc(/C=C/C(=O)Nc3ccccc3C(=O)O)cc2)c1 | > 45% | 
57 | CCCCCc1ccc(/C=C/C(=O)Nc2ccc(C(=O)O)cc2)cc1 | < 45% | 
58 | CCCCCc1ccc(/C=C/c2ccccc2C(=O)O)cc1 | < 45% | 
59 | CCCCCc1ccc(NC(=O)c2ccccc2C(=O)O)cc1 | > 45% | 
60 | CC(C)c1ccc(/C=C/C(=O)Nc2ccccc2C(=O)O)cc1 | < 45% | inhibition [2]: inactive
61 | Cc1cc(-c2ccccc2)ccc1/C=C/C(=O)Nc1ccccc1C(=O)O | > 45% | 
62 | Cc1cc(/C=C/C(=O)Nc2ccccc2C(=O)O)ccc1-c1ccccc1 | > 45% | 
63 | CC1=NN(c2ccccc2)C(=O)C1 [EDARAVONE] |  | viability at 3 µM (SH-SY5Y [6]; read-out: Activity): 81.2%; Activity (SH-SY5Y [7]): Non-Toxic; Activity (Mus musculus [9]): 39%; Activity (Mus musculus [10]): 43.9%; Activity (Mus musculus [11]): 46.2%; Activity (Mus musculus [12]): 1.6; Activity (Mus musculus [13]): inactive; Activity (Mus musculus [14]): inactive
